Source: ChEMBL document CHEMBL1126625, “7-Azetidinylquinolones as antibacterial agents. Synthesis and structure-activity relationships” (J Med Chem, 1993)
Values after ≈ are worked out from the molar mass of the structure shown.

What was measured:
Assay type in all cases: functional
Bacillus subtilis = assay: Minimum inhibitory concentration (MIC) preventing growth of Bacillus subtilis
Staphylococcus aureus [1] = assay: Minimum inhibitory concentration (MIC) preventing growth of […]
Klebsiella pneumoniae = assay: Minimum inhibitory concentration (MIC)preventing growth of Klebsiella pneumoniae
Morganella morganii = assay: Minimum inhibitory concentration (MIC) preventing growth of Morganella morganii
Enterobacter cloacae = assay: Minimum inhibitory concentration (MIC)preventing growth of Enterobacter cloacae
Bacillus cereus = assay: Minimum inhibitory concentration (MIC) preventing growth of Bacillus cereus
Proteus vulgaris = assay: Minimum inhibitory concentration (MIC) preventing growth of Proteus vulgaris
[2] = tested on: Staphylococcus epidermidis; assay: Minimum inhibitory concentration (MIC) preventing growth of Staphylococcus epidermidis
Escherichia coli [3] = assay: Minimum inhibitory concentration (MIC)preventing growth of Escherichia coli
Pseudomonas aeruginosa [4] = assay: Minimum inhibitory concentration (MIC)preventing growth of Pseudomonas aeruginosa
Enterococcus faecalis = assay: Minimum inhibitory concentration (MIC) preventing growth of Streptococcus faecalis ATCC 10541
Staphylococcus aureus [5] = assay: Efficacy on systemic infections after oral administration in mice was determined against […] HS-93
In short: (§1)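 Mouse protection test using 4 groups of 10 mice. Mice were infected intraperitoneally with a bacterial suspension slightly above LD100. A single oral dose was given immediately after infection, with four doses, one per group, chosen from in vitro activity. Survival was scored after one week, and ED50 (total mg/kg protecting 50% of mice) was interpolated from group survival rates.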

Pseudomonas aeruginosa [6] = assay: Efficacy on systemic infections after oral administration in mice was determined against Pseudomonas aeruginosa HS-116; in short: as §1
Escherichia coli [7] = assay: Efficacy on systemic infections after oral administration in mice was determined against Escherichia coli HM-42; in short: as §1

SMILES | MIC (Bacillus subtilis) [µg/mL] | MIC (Staphylococcus aureus [1]) [µg/mL] | MIC (Klebsiella pneumoniae) [µg/mL] | MIC (Morganella morganii) [µg/mL] | MIC (Enterobacter cloacae) [µg/mL] | MIC (Bacillus cereus) [µg/mL] | MIC (Proteus vulgaris) [µg/mL] | MIC [2] [µg/mL] | MIC (Escherichia coli [3]) [µg/mL] | MIC (Pseudomonas aeruginosa [4]) [µg/mL] | MIC (Enterococcus faecalis) [µg/mL] | ED50 (Staphylococcus aureus [5]) [mg/kg] | ED50 (Pseudomonas aeruginosa [6]) [mg/kg] | ED50 (Escherichia coli [7]) [mg/kg]
CC1(N)CN(c2cc3c(cc2F)c(=O)c(C(=O)O)cn3-c2ccc(F)cc2F)C1 | 0.12 (≈ 0.298 µM) | 0.25 (≈ 0.62 µM) | 0.12 (≈ 0.298 µM) | 0.25 (≈ 0.62 µM) | 0.25 (≈ 0.62 µM) | 0.25 (≈ 0.62 µM) | 0.25 (≈ 0.62 µM) | 0.25 (≈ 0.62 µM) | 0.12 (≈ 0.298 µM) | 2 (≈ 4.96 µM) | 0.12 (≈ 0.298 µM) | – | – | –
CCn1cc(C(=O)O)c(=O)c2cc(F)c(N3CC(C)(N)C3)cc21 | 0.25 (≈ 0.783 µM) | 0.5 (≈ 1.57 µM) | 0.5 (≈ 1.57 µM) | 0.25 (≈ 0.783 µM) | 0.5 (≈ 1.57 µM) | 1 (≈ 3.13 µM) | 1 (≈ 3.13 µM) | 0.5 (≈ 1.57 µM) | 0.5 (≈ 1.57 µM) | 2 (≈ 6.26 µM) | 0.25 (≈ 0.783 µM) | – | – | –
NC1CN(c2nc3c(cc2F)c(=O)c(C(=O)O)cn3-c2ccc(F)cc2F)C1 | 0.12 (≈ 0.307 µM) | 0.25 (≈ 0.64 µM) | 0.015 (≈ 0.0384 µM) | 0.25 (≈ 0.64 µM) | 0.12 (≈ 0.307 µM) | 0.25 (≈ 0.64 µM) | 0.5 (≈ 1.28 µM) | 0.25 (≈ 0.64 µM) | 0.12 (≈ 0.307 µM) | 2 (≈ 5.12 µM) | 2 (≈ 5.12 µM) | 5.3 | 75.2 | 1.5
CC1(N)CN(c2c(F)cc3c(=O)c(C(=O)O)cn(C(C)(C)C)c3c2F)C1 | 0.12 (≈ 0.328 µM) | 0.5 (≈ 1.37 µM) | 0.06 (≈ 0.164 µM) | 0.5 (≈ 1.37 µM) | 0.25 (≈ 0.684 µM) | 0.5 (≈ 1.37 µM) | 1 (≈ 2.74 µM) | 0.5 (≈ 1.37 µM) | 0.25 (≈ 0.684 µM) | 2 (≈ 5.47 µM) | 2 (≈ 5.47 µM) | – | – | –
CCn1cc(C(=O)O)c(=O)c2c(N)c(F)c(N3CC(N)C3)c(F)c21 | 2 (≈ 5.91 µM) | 0.5 (≈ 1.48 µM) | 0.25 (≈ 0.739 µM) | 0.12 (≈ 0.355 µM) | 0.12 (≈ 0.355 µM) | 0.25 (≈ 0.739 µM) | 0.5 (≈ 1.48 µM) | 0.5 (≈ 1.48 µM) | 0.12 (≈ 0.355 µM) | 1 (≈ 2.96 µM) | 0.25 (≈ 0.739 µM) | – | – | –
CCn1cc(C(=O)O)c(=O)c2c(N)c(F)c(N3CC(C)(N)C3)c(F)c21 | 0.12 (≈ 0.341 µM) | 0.5 (≈ 1.42 µM) | 0.25 (≈ 0.71 µM) | 0.25 (≈ 0.71 µM) | 0.25 (≈ 0.71 µM) | 1 (≈ 2.84 µM) | 0.5 (≈ 1.42 µM) | 0.5 (≈ 1.42 µM) | 0.25 (≈ 0.71 µM) | 2 (≈ 5.68 µM) | 1 (≈ 2.84 µM) | – | – | –
CC1(O)CN(c2cc3c(cc2F)c(=O)c(C(=O)O)cn3C2CC2)C1 | 0.06 (≈ 0.181 µM) | 0.12 (≈ 0.361 µM) | 0.06 (≈ 0.181 µM) | 0.25 (≈ 0.752 µM) | 0.12 (≈ 0.361 µM) | 0.12 (≈ 0.361 µM) | 0.12 (≈ 0.361 µM) | 0.12 (≈ 0.361 µM) | 0.25 (≈ 0.752 µM) | 2 (≈ 6.02 µM) | 1 (≈ 3.01 µM) | – | – | –
O=C(O)c1cn(C2CC2)c2c(F)c(N3CC(N4CCCC4)C3)c(F)cc2c1=O | 0.06 (≈ 0.154 µM) | 0.12 (≈ 0.308 µM) | 0.12 (≈ 0.308 µM) | 0.12 (≈ 0.308 µM) | 0.06 (≈ 0.154 µM) | 0.12 (≈ 0.308 µM) | 0.25 (≈ 0.642 µM) | 0.12 (≈ 0.308 µM) | 0.06 (≈ 0.154 µM) | 2 (≈ 5.14 µM) | 0.5 (≈ 1.28 µM) | – | – | –

Continued by falling MIC (Bacillus subtilis), values first:

MIC (Bacillus subtilis) [µg/mL] | MIC (Staphylococcus aureus [1]) [µg/mL] | MIC (Klebsiella pneumoniae) [µg/mL] | MIC (Morganella morganii) [µg/mL] | MIC (Enterobacter cloacae) [µg/mL] | MIC (Bacillus cereus) [µg/mL] | MIC (Proteus vulgaris) [µg/mL] | MIC [2] [µg/mL] | MIC (Escherichia coli [3]) [µg/mL] | MIC (Pseudomonas aeruginosa [4]) [µg/mL] | MIC (Enterococcus faecalis) [µg/mL] | SMILES | ED50 (Staphylococcus aureus [5]) [mg/kg] | ED50 (Pseudomonas aeruginosa [6]) [mg/kg] | ED50 (Escherichia coli [7]) [mg/kg]
0.06 (≈ 0.137 µM) | 0.06 (≈ 0.137 µM) | 0.25 (≈ 0.573 µM) | 0.12 (≈ 0.275 µM) | 0.06 (≈ 0.137 µM) | 0.06 (≈ 0.137 µM) | 0.25 (≈ 0.573 µM) | 0.06 (≈ 0.137 µM) | 0.12 (≈ 0.275 µM) | 0.5 (≈ 1.15 µM) | 0.03 (≈ 0.0687 µM) | CC1(N)CN(c2c(F)c(N)c3c(=O)c(C(=O)O)cn(-c4ccc(F)cc4F)c3c2F)C1 | – | – | –
0.06 (≈ 0.156 µM) | 0.12 (≈ 0.311 µM) | 0.12 (≈ 0.311 µM) | 0.25 (≈ 0.649 µM) | 0.12 (≈ 0.311 µM) | 0.12 (≈ 0.311 µM) | 0.25 (≈ 0.649 µM) | 0.12 (≈ 0.311 µM) | 0.12 (≈ 0.311 µM) | 2 (≈ 5.19 µM) | 2 (≈ 5.19 µM) | CC1(N)CN(c2cc3c(cc2F)c(=O)c(C(=O)O)cn3-c2ccc(F)cc2)C1 | – | – | –
0.06 (≈ 0.165 µM) | 0.25 (≈ 0.688 µM) | 0.06 (≈ 0.165 µM) | 0.25 (≈ 0.688 µM) | 0.25 (≈ 0.688 µM) | 0.25 (≈ 0.688 µM) | 0.25 (≈ 0.688 µM) | 0.5 (≈ 1.38 µM) | 0.25 (≈ 0.688 µM) | 4 (≈ 11 µM) | 0.5 (≈ 1.38 µM) | NC(=O)C1CN(c2c(F)cc3c(=O)c(C(=O)O)cn(C4CC4)c3c2F)C1 | – | – | –
0.03 (≈ 0.0832 µM) | 0.12 (≈ 0.333 µM) | 0.12 (≈ 0.333 µM) | 0.06 (≈ 0.166 µM) | 0.12 (≈ 0.333 µM) | 0.12 (≈ 0.333 µM) | 0.12 (≈ 0.333 µM) | 0.12 (≈ 0.333 µM) | 0.03 (≈ 0.0832 µM) | 0.5 (≈ 1.39 µM) | 0.25 (≈ 0.694 µM) | CNC1CN(c2cc3c(cc2F)c(=O)c2c(=O)[nH]sc2n3C2CC2)C1 | – | – | –
0.03 (≈ 0.0801 µM) | 0.06 (≈ 0.16 µM) | 0.03 (≈ 0.0801 µM) | 0.06 (≈ 0.16 µM) | 0.06 (≈ 0.16 µM) | 0.06 (≈ 0.16 µM) | 0.12 (≈ 0.32 µM) | 0.06 (≈ 0.16 µM) | 0.03 (≈ 0.0801 µM) | 0.5 (≈ 1.34 µM) | 0.06 (≈ 0.16 µM) | CNC1(C)CN(c2cc3c(cc2F)c(=O)c2c(=O)[nH]sc2n3C2CC2)C1 | – | – | –
0.015 (≈ 0.0428 µM) | 0.25 (≈ 0.714 µM) | 0.5 (≈ 1.43 µM) | 0.5 (≈ 1.43 µM) | 0.5 (≈ 1.43 µM) | 0.25 (≈ 0.714 µM) | 0.5 (≈ 1.43 µM) | 0.25 (≈ 0.714 µM) | 0.5 (≈ 1.43 µM) | 4 (≈ 11.4 µM) | 1 (≈ 2.85 µM) | CC1(O)CN(c2c(F)cc3c(=O)c(C(=O)O)cn(C4CC4)c3c2F)C1 | – | – | –
0.015 (≈ 0.0433 µM) | 0.25 (≈ 0.722 µM) | 0.12 (≈ 0.346 µM) | 0.12 (≈ 0.346 µM) | 0.12 (≈ 0.346 µM) | 0.12 (≈ 0.346 µM) | 0.12 (≈ 0.346 µM) | 0.12 (≈ 0.346 µM) | 0.06 (≈ 0.173 µM) | 2 (≈ 5.77 µM) | 2 (≈ 5.77 µM) | CN(C)C1CN(c2nc3c(cc2F)c(=O)c(C(=O)O)cn3C2CC2)C1 | – | – | –
0.015 (≈ 0.0355 µM) | 0.03 (≈ 0.071 µM) | 0.06 (≈ 0.142 µM) | 0.03 (≈ 0.071 µM) | 0.015 (≈ 0.0355 µM) | 0.06 (≈ 0.142 µM) | 0.12 (≈ 0.284 µM) | 0.06 (≈ 0.142 µM) | 0.015 (≈ 0.0355 µM) | 0.12 (≈ 0.284 µM) | 0.06 (≈ 0.142 µM) | Nc1c(F)c(N2CC(N)C2)c(F)c2c1c(=O)c(C(=O)O)cn2-c1ccc(F)cc1F | – | – | –
0.015 (≈ 0.0471 µM) | 0.12 (≈ 0.377 µM) | 0.12 (≈ 0.377 µM) | 0.25 (≈ 0.785 µM) | 0.12 (≈ 0.377 µM) | 0.12 (≈ 0.377 µM) | 0.12 (≈ 0.377 µM) | 0.12 (≈ 0.377 µM) | 0.12 (≈ 0.377 µM) | 2 (≈ 6.28 µM) | 1 (≈ 3.14 µM) | O=C(O)c1cn(C2CC2)c2cc(N3CC(O)C3)c(F)cc2c1=O | – | – | –
0.015 (≈ 0.0362 µM) | 0.06 (≈ 0.145 µM) | 0.015 (≈ 0.0362 µM) | 0.5 (≈ 1.21 µM) | 0.5 (≈ 1.21 µM) | 0.12 (≈ 0.29 µM) | 0.25 (≈ 0.603 µM) | 0.06 (≈ 0.145 µM) | 0.25 (≈ 0.603 µM) | 8 (≈ 19.3 µM) | 0.5 (≈ 1.21 µM) | CS(=O)(=O)OC1CN(c2c(F)cc3c(=O)c(C(=O)O)cn(C4CC4)c3c2F)C1 | – | – | –
0.015 (≈ 0.0376 µM) | 0.25 (≈ 0.626 µM) | 0.25 (≈ 0.626 µM) | 1 (≈ 2.5 µM) | 2 (≈ 5.01 µM) | 0.25 (≈ 0.626 µM) | 1 (≈ 2.5 µM) | 0.25 (≈ 0.626 µM) | 1 (≈ 2.5 µM) | 8 (≈ 20 µM) | 2 (≈ 5.01 µM) | CC1(n2cccc2)CN(c2c(F)cc3c(=O)c(C(=O)O)cn(C4CC4)c3c2F)C1 | – | – | –
0.007 (≈ 0.0208 µM) | 0.06 (≈ 0.178 µM) | 0.007 (≈ 0.0208 µM) | 0.06 (≈ 0.178 µM) | 0.06 (≈ 0.178 µM) | 0.03 (≈ 0.0892 µM) | 0.06 (≈ 0.178 µM) | 0.12 (≈ 0.357 µM) | 0.06 (≈ 0.178 µM) | 2 (≈ 5.95 µM) | 0.5 (≈ 1.49 µM) | O=C(O)c1cn(C2CC2)c2c(F)c(N3CC(O)C3)c(F)cc2c1=O | 29.7 | 61.3 | 11.3
